Measurements from different studies.
Compare with care: the assays were run in different laboratories.
Cell line: HepG2
Effect on: cell growth or viability

CCCCNC(=O)NNC(=O)c1cccc(Nc2nccc(-c3ccncc3)n2)c1 — IC50 (MTT; 24 h): > 40 µM
Oc1c(I)cc(Cl)c2cccnc12 — IC50 (MTT; 48 h): 58.6 µM
CCN(CC)CCn1cccc1/C=N/NC(=O)Nc1cc2c(Nc3ccc(F)c(Cl)c3)ncnc2cc1O[C@H]1CCOC1 — IC50 (MTT; 72 h): 0.54 µM
Cc1cc(=O)oc2ccc(-c3cc(-c4ccccc4)nc(N)n3)c(O)c12 — IC50 (MTT; 72 h): > 128 µg/mL
O=C(NNC(=O)c1ccc(Nc2nccc(-c3ccc(Cl)cc3)n2)cc1)NC1CCCCC1 — IC50 (MTT; 24 h): 13.1 µM
Cc1ccc2nc(-c3ccc(N(C)C)cc3)[nH]c2c1 — IC50 (MTT; 48 h): 35.1 µM
COc1ccnc(-c2cc(OC)ccn2)c1 — IC50 (MTT; 48 h): > 50 µM
COc1cc2ncnc(Nc3ccc(F)c(Cl)c3)c2cc1NC(=O)N/N=C/c1cccn1CCN1CCCC1 — IC50 (MTT; 72 h): 0.16 µM
Oc1ccc(-c2csc(Nc3ccc4c(O)ncnc4c3)n2)cc1 — IC50 (MTT): 14.2 µM
CCOc1ccc(-c2nc3ccccc3[nH]2)cc1 — IC50 (MTT; 48 h): 43.1 µM
O=C(/C=C/c1ccc(O)c(O)c1)O[C@@H]1C[C@](O)(C(=O)O)C[C@@H](O)[C@H]1O — IC50 (WST-1; 48 h): 24.6 µM
O=C(N/N=C/c1cccn1CCCN1CCCCC1)Nc1cc2c(Nc3ccc(F)c(Cl)c3)ncnc2cc1O[C@H]1CCOC1 — IC50 (MTT; 72 h): 0.52 µM
Nc1nc(-c2ccc(NC(=O)c3ccc(Cl)c(Cl)c3)cc2F)c[nH]1 — IC50 (XTT; 24 h): 16.9 µM
O=C(N/N=C/c1cccn1CCN1CCCC1)Nc1cc2c(Nc3ccc(F)c(Cl)c3)ncnc2cc1O[C@H]1CCOC1 — IC50 (MTT; 72 h): 0.64 µM
COC(=O)CN=c1scc(-c2ccccc2)n1-c1ccccc1OC — IC50 (MTT; 72 h): 22.7 µM
O=C(N/N=C/CN1CCCC1)Nc1cc2c(Nc3ccc(F)c(Cl)c3)ncnc2cc1O[C@H]1CCOC1 — IC50 (MTT; 72 h): 2.09 µM
CC(=O)OCCOC(=O)[C@]1(C)CC[C@]2(C)CC[C@]3(C)C4=CC=C5C(=CC(=O)C(O)=C5C)[C@]4(C)CC[C@@]3(C)[C@@H]2C1 — IC50 (MTT; 48 h): 2.55 µM
CN1CCN(CCCn2cccc2/C=N/NC(=O)Nc2cc3c(Nc4ccc(F)c(Cl)c4)ncnc3cc2O[C@H]2CCOC2)CC1 — IC50 (MTT; 72 h): 0.68 µM
CC1=C(O)C(=O)C=C2C1=CC=C1[C@@]2(C)CC[C@@]2(C)[C@@H]3C[C@](C)(C(=O)OCCCCO)CC[C@]3(C)CC[C@]12C — IC50 (MTT; 48 h): 0.63 µM
O=[N+]([O-])c1ccc(-c2csc(Nc3ccc4c(O)ncnc4c3)n2)cc1 — IC50 (MTT): 6.87 µM
O=c1c(O)c(-c2ccc(O)c(O)c2)oc2cc(O)cc(O)c12 — IC50 (WST-1; 48 h): 10.1 µM
CNC(=O)c1cc(Oc2ccc(NC(=O)Nc3ccc(Cl)c(C(F)(F)F)c3)cc2)ccn1 — IC50 (MTT; 24 h): 16.9 µM
CC1=C(O)C(=O)C=C2C1=CC=C1[C@@]2(C)CC[C@@]2(C)[C@@H]3C[C@](C)(C(=O)OCCCCCCO)CC[C@]3(C)CC[C@]12C — IC50 (MTT; 48 h): 10.7 µM
COc1ccc(-c2nc3ccc(C)cc3[nH]2)cc1O — IC50 (MTT; 48 h): 59.8 µM
COc1ccc(-c2csc(Nc3ccc4c(O)ncnc4c3)n2)cc1 — IC50 (MTT): 17.3 µM
COC(=O)CN=c1scc(-c2ccccc2)n1-c1ccccc1 — IC50 (MTT; 72 h): 75.5 µM
CC(C)(C)NC(=O)NNC(=O)c1ccc(Nc2nccc(-c3ccccn3)n2)cc1 — IC50 (MTT): > 40 µM
C=CCn1c(-c2ccc(Cl)c(Cl)c2)nc2ccccc21 — IC50 (MTT): 66.1 µM
COc1cccc2c1C(=O)c1c(O)c3c(c(O)c1C2=O)C[C@@](O)(C(=O)CO)C[C@@H]3O[C@H]1C[C@H](N)[C@H](O)[C@H](C)O1 — IC50 (neutral red; 48 h): 0.23 µg/mL
Cc1ccc2nc(-c3ccc(Cl)cc3Cl)[nH]c2c1 — IC50 (MTT; 48 h): 30.7 µM
Cc1ccc2c(Cl)cc(Cl)c(O)c2n1 — IC50 (MTT; 48 h): > 100 µM
Cc1cccc(NC(=O)NNC(=O)c2ccc(Nc3nccc(-c4ccccn4)n3)cc2)c1 — IC50 (MTT): 23.3 µM
CC1=C(O)C(=O)C=C2C1=CC=C1[C@@]2(C)CC[C@@]2(C)[C@@H]3C[C@](C)(C(=O)OCCCO)CC[C@]3(C)CC[C@]12C — IC50 (MTT; 48 h): 0.75 µM
CC(C)C(=O)Nc1ccc([N+](=O)[O-])c(C(F)(F)F)c1 — IC50 (CCK-8; 48 h): 2.54 µM
COc1cc(-c2nc(OCc3cn(CC(=O)Nc4ccc(C)cc4)nn3)c3ccccc3n2)cc(OC)c1OC — IC50 (MTT; 72 h): 13.6 µM
COc1ccc(-c2cc(-c3ccc4oc(=O)cc(C)c4c3O)nc(N)n2)cc1 — IC50 (MTT; 72 h): > 128 µg/mL
Cc1cc(C)n(-c2nc(Nc3ccc(Br)cc3)nc(N3CCOCC3)n2)n1 — IC50 (MTT; 72 h): 3.01 µM
CC1(C)[C@@H](O)CC[C@]2(C)[C@H]3C(=O)C=C4[C@@H]5C[C@@](C)(C(=O)O)CC[C@]5(C)CC[C@@]4(C)[C@]3(C)CC[C@@H]12 — IC50 (MTT; 48 h): > 100 µM
Cc1ccc2nc(-c3ccc(Cl)c(Cl)c3)[nH]c2c1 — IC50 (MTT; 48 h): 56.7 µM
Cc1cc(=O)oc2ccc(-c3cc(-c4cccc(Cl)c4)nc(N)n3)c(O)c12 — IC50 (MTT; 72 h): > 128 µg/mL
O=C(N/N=C/c1cccn1CCCN1CCOCC1)Nc1cc2c(Nc3ccc(F)c(Cl)c3)ncnc2cc1O[C@H]1CCOC1 — IC50 (MTT; 72 h): 1.89 µM
O=c1[nH]cc(F)c(=O)[nH]1 — IC50 (MTT; 48 h): 32.8 µM
CC1=C(O)C(=O)C=C2C1=CC=C1[C@@]2(C)CC[C@@]2(C)[C@@H]3C[C@](C)(C(=O)OCCCN4C(=O)C5C=CC=CC5C4=O)CC[C@]3(C)CC[C@]12C (stereo partly shown) — IC50 (MTT; 48 h): 1.27 µM
Oc1ncnc2cc(Nc3nc(-c4ccccc4)cs3)ccc12 — IC50 (MTT): 11.9 µM
CC1=CC(C)(C)N(Cc2ccccc2)c2ccc(O)cc21 — IC50 (MTT; 72 h): 20 µM
C=CCn1c(-c2ccc([N+](=O)[O-])cc2)nc2ccc(C)cc21 — IC50 (MTT): 63.5 µM
COC1=C2C[C@@H](C)C[C@H](OC)[C@H](O)[C@@H](C)/C=C(\C)[C@H](OC(N)=O)[C@@H](OC)/C=C\C=C(/C)C(=O)NC(=CC1=O)C2=O — IC50 (MTT): 0.041 µM
COc1cc2ncnc(Nc3ccc(F)c(Cl)c3)c2cc1NC(=O)N/N=C/c1cccn1CCCN1CCCC1 — IC50 (MTT; 72 h): 0.06 µM
c1ccc2[nH]c(-c3ccncc3)nc2c1 — IC50 (MTT; 48 h): 87.7 µM
